This is an account of results in ChEMBL document CHEMBL3526015, “Metabolism of the c-Fos/activator protein-1 inhibitor T-5224 by multiple human UDP-glucuronosyltransferase isoforms” (Drug Metab Dispos, 2011).

The target in data set [1] is T1, UDP-glucuronosyltransferase 1A3 (Homo sapiens, UniProt P35503).
T1 sequence (P35503 whole entry): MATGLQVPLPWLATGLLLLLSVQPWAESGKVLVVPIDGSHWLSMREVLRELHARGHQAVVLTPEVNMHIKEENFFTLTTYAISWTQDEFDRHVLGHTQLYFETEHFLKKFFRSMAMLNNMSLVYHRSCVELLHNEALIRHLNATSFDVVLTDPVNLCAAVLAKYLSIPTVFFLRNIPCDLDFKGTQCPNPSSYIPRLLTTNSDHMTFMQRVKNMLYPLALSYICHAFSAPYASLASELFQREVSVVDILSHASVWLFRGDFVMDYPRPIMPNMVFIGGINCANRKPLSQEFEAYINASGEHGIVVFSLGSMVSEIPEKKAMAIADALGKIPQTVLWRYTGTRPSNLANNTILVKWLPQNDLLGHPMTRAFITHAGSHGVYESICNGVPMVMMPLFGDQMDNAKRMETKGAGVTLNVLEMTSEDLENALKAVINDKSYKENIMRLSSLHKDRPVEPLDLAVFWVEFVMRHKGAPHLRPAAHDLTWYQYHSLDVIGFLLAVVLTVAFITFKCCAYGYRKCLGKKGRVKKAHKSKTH
The data set is described as follows: Drug metabolism assessed as Vmax/Km ratio for human UGT1A3-mediated T-5224 acyl O-glucuronide formation per mg protein after 10 to 60 mins in presence of UDP-glucuronic acid by HPLC method. Particulars: recombinant enzyme. The format is ADME. The procedure, abridged: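 Kinetics used recombinant UGT1A1, 1A3 or 1A8 (0.1 mg protein/mL) with T-5224 at 1–50 μM, 2 mM UDPGA and 60 min at 37°C, in triplicate. G2/G3 were measured by HPLC at 290 nm and fitted to a substrate-inhibition model (Vmax, Km, Ksi). UGT content was quantified by immunoblot, and kcat = Vmax/E0 was derived from it.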

In data set [2] the target is T1, UDP-glucuronosyltransferase 1A3. Description: Drug metabolism assessed as human UGT1A3-mediated T-5224 acyl O-glucuronide formation at 5 to 50 uM after 60 mins in presence of UDP-glucuronic acid by HPLC method. The format is ADME. The conditions noted are these: recombinant enzyme, 1 h.
A short description of data set [3]: Drug metabolism in pooled human intestinal microsomes assessed as T-5224 hydroxyl O-glucuronide formation at 10 uM after 10 mins by HPLC method. In kind it is ADME, Intestine, Microsome. The procedure, abridged:
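T-5224 at 10 μM incubated for 10 min at 37°C with UDPGA (2 mM) in pooled liver (0.5 mg protein/mL) or intestinal (0.25 mg protein/mL) microsomes. Buffer was 50 mM Tris-HCl pH 7.5 with 8 mM MgCl2 and alamethicin, after 5 min preincubation. Stopped with acetonitrile; glucuronides quantified by HPLC at 290 nm.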

The target in the next data set is T2, Cytochrome P450 1A2 (Homo sapiens, UniProt P05177).
T2 sequence (P05177 whole entry): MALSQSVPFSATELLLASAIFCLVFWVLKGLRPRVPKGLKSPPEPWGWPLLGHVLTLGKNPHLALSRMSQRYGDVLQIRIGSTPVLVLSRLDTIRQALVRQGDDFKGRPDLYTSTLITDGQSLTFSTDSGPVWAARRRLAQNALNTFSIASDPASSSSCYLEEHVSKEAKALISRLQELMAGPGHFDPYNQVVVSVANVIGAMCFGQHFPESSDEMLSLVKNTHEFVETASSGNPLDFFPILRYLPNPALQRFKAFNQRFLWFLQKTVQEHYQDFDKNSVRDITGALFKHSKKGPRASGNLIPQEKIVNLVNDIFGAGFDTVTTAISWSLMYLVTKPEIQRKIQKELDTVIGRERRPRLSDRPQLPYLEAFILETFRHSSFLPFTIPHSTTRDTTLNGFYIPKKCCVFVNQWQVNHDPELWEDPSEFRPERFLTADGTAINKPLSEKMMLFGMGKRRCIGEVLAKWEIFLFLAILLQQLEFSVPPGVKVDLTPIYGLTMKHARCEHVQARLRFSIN
The data set is described as follows: Drug metabolism assessed as human CYP1A2-mediated metabolite formation at 2 uM after 30 mins by HPLC method. The format is ADME. The conditions noted are these: recombinant enzyme, 0.5 h. The essentials: (§1)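 Each recombinant human P450 was used at 50 pmol/mL with an NADPH-generating system and 2 μM 14C-T-5224 (0.5% DMSO final). Buffer was 100 mM Tris-HCl pH 7.5, except 100 mM potassium phosphate pH 7.4 for CYP2A6 and CYP2C9*1. Incubation ran 30 min at 37°C and was stopped with acetonitrile/methanol. Radioactive metabolite peaks were detected by C18 HPLC.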

The target in another data set is Cytochrome P450 2C19 (Homo sapiens, UniProt P33261). Description: Drug metabolism assessed as human CYP2C19-mediated metabolite formation at 2 uM after 30 mins by HPLC method. In kind it is ADME. The conditions noted are these: recombinant enzyme, 0.5 h. The procedure, abridged: as §1
Chain of Cytochrome P450 2C19 (P33261 whole entry): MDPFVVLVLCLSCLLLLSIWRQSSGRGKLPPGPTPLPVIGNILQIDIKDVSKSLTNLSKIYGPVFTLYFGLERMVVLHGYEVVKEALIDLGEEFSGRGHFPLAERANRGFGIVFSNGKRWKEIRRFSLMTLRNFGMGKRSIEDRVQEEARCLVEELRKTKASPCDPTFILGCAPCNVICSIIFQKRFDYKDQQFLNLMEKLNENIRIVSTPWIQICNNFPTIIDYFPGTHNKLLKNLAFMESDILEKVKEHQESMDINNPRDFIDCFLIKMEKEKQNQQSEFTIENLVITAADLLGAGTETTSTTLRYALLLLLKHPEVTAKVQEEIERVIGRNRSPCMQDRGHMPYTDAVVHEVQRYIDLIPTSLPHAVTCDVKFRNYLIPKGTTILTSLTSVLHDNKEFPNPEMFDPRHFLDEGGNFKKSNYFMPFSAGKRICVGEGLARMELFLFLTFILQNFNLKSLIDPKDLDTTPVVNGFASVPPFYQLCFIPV

Structures are written as SMILES.

For `O=C(O)CCc1cc(C(=O)c2ccc(OC3CCCC3)cc2O)ccc1OCc1ccc2c(O)noc2c1`, the Vmax/Km in data set [1] turned out to be 15.5 µL/min. The Drug metabolism entry in data set [2] is recorded as “metabolite_detected”; in data set [3], “metabolite_detected”; on Cytochrome P450 1A2, “metabolite_not_detected”; on Cytochrome P450 2C19, “metabolite_not_detected”.
